Results gathered from unrelated publications.
Lines come from different studies, so protocols differ.
Target: Serine/threonine-protein kinase Sgk2 (SGK2, Homo sapiens, UniProt Q9HBY8)
Residues used in one study (Q9HBY8 1-367): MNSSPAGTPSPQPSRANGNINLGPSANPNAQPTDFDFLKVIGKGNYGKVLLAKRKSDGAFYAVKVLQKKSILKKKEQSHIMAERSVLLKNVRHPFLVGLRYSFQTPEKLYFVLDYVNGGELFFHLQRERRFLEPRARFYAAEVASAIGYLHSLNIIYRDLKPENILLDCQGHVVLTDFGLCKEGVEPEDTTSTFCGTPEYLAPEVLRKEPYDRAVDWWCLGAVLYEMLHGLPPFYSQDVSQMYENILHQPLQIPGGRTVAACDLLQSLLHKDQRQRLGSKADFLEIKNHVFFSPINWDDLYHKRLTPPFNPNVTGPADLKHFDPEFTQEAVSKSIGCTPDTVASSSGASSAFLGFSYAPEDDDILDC

| SMILES | test | conditions | endpoint | result |
| --- | --- | --- | --- | --- |
| O=C(NS(=O)(=O)c1ccc(NCC2CCOCC2)c([N+](=O)[O-])c1)c1ccc(N2CCN(Cc3ccc(C(F)(F)F)cc3-c3ccc(Cl)cc3)CC2)cc1Oc1cnc2[nH]ccc2c1 | cell-free assay, competition with immobilised ligand | 1 µM | remaining binding | 100% |
| CCCOc1ccc(OC)c(F)c1C(=O)c1ccc(C(=O)N[C@@H]2CNC[C@H]2NC(=O)c2ccc3[nH]ncc3c2)cc1 | enzyme activity, inhibitor | 10 µM | remaining activity | 1% |
| CSc1cccnc1N1CCN(Cc2nc3ccccc3[nH]2)CC1 | cell-free assay, competition with immobilised ligand | 1 µM | remaining binding | 81% |
| COc1cc(Cl)c(C(=O)N[C@@H](CN[C@H]2CC[C@@H](N)CC2)Cc2ccc(C#N)cc2)cc1-c1ccc(CN[C@H](C)c2ccc(C)cc2)o1 | enzyme activity, inhibitor | 1 µM | remaining activity | 82% |
| NS(=O)(=O)c1cc(NC(=O)C2(c3ccccc3Cl)CC2)ccc1Oc1cccc(Cl)c1 | cell-free assay, competition with immobilised ligand | 1 µM | remaining binding | 100% |
| N#CCCc1ccc2c(c1)-c1[nH]c3ccc([N+](=O)[O-])cc3c1CC(=O)N2 | cell-free assay | 0.5 µM | remaining signal | 114% |
| Nc1cnc(N2CCc3cc(S(=O)(=O)Nc4c(F)cc(Cl)cc4F)cc(N4CCCC4=O)c32)nc1 | cell-free assay, competition with immobilised ligand | 1 µM | remaining binding | 76% |
| CCN(CC)c1ccc(C2=NNC(=O)CC2C)cc1[N+](=O)[O-] (stereo not drawn) | enzyme activity, inhibitor | 10 µM | remaining activity | 104% |
| Cc1cnc(NC2CCOCC2)nc1-n1cnc(C(=O)NC(CN)c2cc(F)cc(Cl)c2)c1 (stereo not drawn) | enzyme activity, inhibitor, radiometric | 1 µM | remaining activity | 25% |
| CCCS(=O)(=O)Nc1ccc(F)c(C(=O)c2c[nH]c3ncc(-c4ccc(Cl)cc4)cc23)c1F | enzyme activity, inhibitor | 1 µM | inhibition | < 10% |
| CCC(=N\O)/C(C)=C/c1ccc(F)cc1 | cell-free assay, competition with immobilised ligand | 1 µM | remaining binding | 78% |
| COc1cc2ncnc(Nc3ccc(Oc4ccccc4)c(C)c3C)c2cc1OC | enzyme activity, inhibitor | 1 µM | inhibition | 0% |
| CC(C)(C)c1nc(-c2cccc(NS(=O)(=O)c3c(F)cccc3F)c2F)c(-c2ccnc(N)n2)s1 | enzyme activity, inhibitor, radiometric | 1 µM | remaining activity | 101% |
| Cn1cnc(Br)c1C1=CN(c2ncnc3[nH]cnc23)CCS1 | enzyme activity, inhibitor, radiometric | 50 nM | inhibition | 20.8% |
| Cc1ccc(NC(=O)c2ccc(C)c(C(F)(F)F)c2)cc1C#Cc1nn(C2CCC(O)CC2)c2ncnc(N)c12 (stereo not drawn) | cell-free assay | 10 µM | remaining signal | 97% |
| CNC(=O)c1cc(Oc2ccc(NC(=O)Nc3ccc(Cl)c(C(F)(F)F)c3)cc2)ccn1 | enzyme activity, inhibitor | 10 µM | inhibition | -2% |
| Cc1sc(C(=O)NC2COC2)cc1-n1cc(NC(=O)Nc2c(F)cccc2Cl)cn1 | enzyme activity, inhibitor | 10 µM | remaining activity | 97.2% |
| Cc1ccc(Nc2nccc(N(C)c3ccc4c(C)n(C)nc4c3)n2)cc1S(N)(=O)=O | enzyme activity, inhibitor | 0.3 µM | inhibition | 5% |
| O=C1NC(=O)c2cc(Nc3ccc(F)cc3)c(Nc3ccc(F)cc3)cc21 | cell-free assay | 0.5 µM | remaining signal | 99.7% |
| CNC(=O)Nc1ccc2c(c1)CC[C@@]21OC(=O)N(CC(=O)N(Cc2ccc(F)cc2)[C@@H](C)C(F)(F)F)C1=O | cell-free assay, competition with immobilised ligand | 1 µM | remaining binding | 100% |
| CCN(CC)CCNC(=O)c1c(C)[nH]c(/C=C2\C(=O)Nc3ccc(F)cc32)c1C | enzyme activity, inhibitor | 0.3 µM | inhibition | 4% |
